# Active and inactive are the calls of the source. The rule behind the calls is not given here.
# What was measured:
# [1] = target: T1, Receptor tyrosine-protein kinase erbB-2 (Homo sapiens, UniProt P04626); assay: Inhibition of ErbB2 kinase
# [2] = target: T1, Receptor tyrosine-protein kinase erbB-2; assay: Inhibition of Erb2 autophosphorylation by cellular clone 24 assay; type: functional
# [3] = Lipophilicity, log D of the compound; type: physicochemical; conditions: octanol/water
# [4] = target: Epidermal growth factor receptor (Homo sapiens, UniProt P00533)
# Epidermal growth factor receptor, sequence (P00533 whole entry): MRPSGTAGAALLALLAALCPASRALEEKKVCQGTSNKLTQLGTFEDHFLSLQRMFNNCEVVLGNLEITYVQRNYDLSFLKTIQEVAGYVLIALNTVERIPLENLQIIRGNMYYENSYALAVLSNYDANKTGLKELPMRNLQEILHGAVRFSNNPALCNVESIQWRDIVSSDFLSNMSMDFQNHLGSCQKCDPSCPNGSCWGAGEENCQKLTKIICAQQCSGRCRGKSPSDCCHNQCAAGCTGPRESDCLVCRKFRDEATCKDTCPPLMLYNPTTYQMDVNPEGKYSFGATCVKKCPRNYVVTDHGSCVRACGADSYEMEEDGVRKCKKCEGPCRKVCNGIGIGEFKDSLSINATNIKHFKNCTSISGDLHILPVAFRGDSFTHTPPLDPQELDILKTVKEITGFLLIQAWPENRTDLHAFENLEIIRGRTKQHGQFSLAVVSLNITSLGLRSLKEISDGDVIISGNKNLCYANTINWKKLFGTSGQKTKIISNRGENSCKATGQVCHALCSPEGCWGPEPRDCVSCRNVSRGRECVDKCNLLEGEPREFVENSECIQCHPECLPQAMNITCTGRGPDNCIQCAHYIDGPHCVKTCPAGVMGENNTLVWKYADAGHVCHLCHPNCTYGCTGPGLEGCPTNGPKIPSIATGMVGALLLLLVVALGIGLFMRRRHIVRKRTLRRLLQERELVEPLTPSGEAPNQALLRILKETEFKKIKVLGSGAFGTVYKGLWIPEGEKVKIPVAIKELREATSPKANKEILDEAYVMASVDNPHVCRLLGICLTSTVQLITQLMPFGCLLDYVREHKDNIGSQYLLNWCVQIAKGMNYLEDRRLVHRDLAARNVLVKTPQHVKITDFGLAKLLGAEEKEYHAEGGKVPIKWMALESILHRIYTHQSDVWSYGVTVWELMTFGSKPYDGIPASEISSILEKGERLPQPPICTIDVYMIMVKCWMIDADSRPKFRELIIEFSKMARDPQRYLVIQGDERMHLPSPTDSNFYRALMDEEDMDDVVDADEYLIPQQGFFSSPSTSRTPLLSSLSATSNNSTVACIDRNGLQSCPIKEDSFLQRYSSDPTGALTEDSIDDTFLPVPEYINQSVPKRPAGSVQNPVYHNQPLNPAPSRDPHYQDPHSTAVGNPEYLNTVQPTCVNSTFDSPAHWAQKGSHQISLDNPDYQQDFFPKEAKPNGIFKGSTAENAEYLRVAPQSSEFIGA
# [5] = Antiproliferative activity against BT474C cells; type: functional, cell-based; conditions: Homo sapiens
# KB [6] = assay: Antiproliferative activity against human KB cells
# KB [7] = assay: Effect on growth of human KB cells
# [8] = target: Vascular endothelial growth factor receptor 2 (Homo sapiens, UniProt P35968); assay: Inhibition of Kdr
# Vascular endothelial growth factor receptor 2, sequence (P35968 whole entry): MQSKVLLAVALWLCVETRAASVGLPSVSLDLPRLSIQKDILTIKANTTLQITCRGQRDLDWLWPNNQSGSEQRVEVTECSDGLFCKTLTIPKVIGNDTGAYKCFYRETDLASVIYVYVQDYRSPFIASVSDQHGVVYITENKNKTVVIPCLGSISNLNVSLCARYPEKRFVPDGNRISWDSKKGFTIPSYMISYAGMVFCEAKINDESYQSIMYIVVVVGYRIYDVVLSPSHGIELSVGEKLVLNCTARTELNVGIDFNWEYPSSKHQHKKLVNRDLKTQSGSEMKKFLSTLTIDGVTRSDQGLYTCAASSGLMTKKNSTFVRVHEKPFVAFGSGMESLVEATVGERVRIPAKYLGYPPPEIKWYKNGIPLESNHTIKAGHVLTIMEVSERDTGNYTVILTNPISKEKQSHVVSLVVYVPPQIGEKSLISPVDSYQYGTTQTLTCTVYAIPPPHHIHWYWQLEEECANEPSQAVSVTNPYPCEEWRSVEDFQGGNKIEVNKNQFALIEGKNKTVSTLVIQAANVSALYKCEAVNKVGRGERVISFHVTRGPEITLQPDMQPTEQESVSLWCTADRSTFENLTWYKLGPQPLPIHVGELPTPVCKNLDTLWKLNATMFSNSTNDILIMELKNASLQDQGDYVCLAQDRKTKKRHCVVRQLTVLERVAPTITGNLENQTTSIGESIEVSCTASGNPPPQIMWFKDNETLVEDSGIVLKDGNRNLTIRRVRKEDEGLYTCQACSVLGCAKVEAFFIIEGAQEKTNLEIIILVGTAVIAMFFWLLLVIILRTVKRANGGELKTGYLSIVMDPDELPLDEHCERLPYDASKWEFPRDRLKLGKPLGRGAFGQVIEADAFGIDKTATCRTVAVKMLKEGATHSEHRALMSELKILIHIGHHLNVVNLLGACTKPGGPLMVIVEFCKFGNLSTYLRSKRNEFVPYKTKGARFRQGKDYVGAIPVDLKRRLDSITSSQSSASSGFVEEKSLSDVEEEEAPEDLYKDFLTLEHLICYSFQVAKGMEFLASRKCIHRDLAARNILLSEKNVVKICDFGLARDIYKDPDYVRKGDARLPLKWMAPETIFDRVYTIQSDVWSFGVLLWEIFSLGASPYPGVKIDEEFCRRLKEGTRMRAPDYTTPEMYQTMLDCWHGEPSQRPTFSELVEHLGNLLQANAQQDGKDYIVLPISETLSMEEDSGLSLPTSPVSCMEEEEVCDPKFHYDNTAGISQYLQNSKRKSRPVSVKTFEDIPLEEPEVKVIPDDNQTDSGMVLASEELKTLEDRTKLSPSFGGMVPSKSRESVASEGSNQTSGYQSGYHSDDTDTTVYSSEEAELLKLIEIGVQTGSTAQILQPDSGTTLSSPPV
# [9] = target: Proto-oncogene tyrosine-protein kinase Src (Homo sapiens, UniProt P12931); assay: Inhibition of Src
# Proto-oncogene tyrosine-protein kinase Src, sequence (P12931 2-536 limits assumed): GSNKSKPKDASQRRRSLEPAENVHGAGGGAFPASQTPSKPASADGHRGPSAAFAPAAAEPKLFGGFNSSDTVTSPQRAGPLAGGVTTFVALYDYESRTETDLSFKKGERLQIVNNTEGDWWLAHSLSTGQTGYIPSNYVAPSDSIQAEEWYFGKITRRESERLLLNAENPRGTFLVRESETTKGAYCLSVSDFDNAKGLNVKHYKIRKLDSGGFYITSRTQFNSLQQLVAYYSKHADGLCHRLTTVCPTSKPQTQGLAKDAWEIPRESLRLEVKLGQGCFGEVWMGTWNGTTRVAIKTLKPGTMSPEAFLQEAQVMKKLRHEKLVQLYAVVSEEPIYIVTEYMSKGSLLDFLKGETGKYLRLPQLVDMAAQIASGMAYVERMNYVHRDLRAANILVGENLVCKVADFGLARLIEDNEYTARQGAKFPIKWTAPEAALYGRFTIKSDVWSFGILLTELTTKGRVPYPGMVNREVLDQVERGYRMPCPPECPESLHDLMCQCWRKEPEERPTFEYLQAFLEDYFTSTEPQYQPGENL
# [10] = Volume of distribution at steady state in Alderley Park mouse at 2 mg/kg, iv and 5 mg/kg, po; type: ADME, organism-based; conditions: in vivo, read-out: Vdss
# Outline: (§1)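 Pharmacokinetics after intravenous dosing at 2 mg/kg and oral dosing at 5 mg/kg in immunocompetent female Alderley Park mice and in female Alderley Park rats. Male Alderley Park beagles received 50 mg iv and 250 mg p.o.; dog figures are means. AUC is AUC0-24 taken from the oral dose.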
# Mus musculus [11] = assay: AUC (0 to 24 hrs) in Alderley Park mouse at 5 mg/kg, po; type: ADME, organism-based, Plasma; parameters: time < 24 hr, dose 5 mg/kg, route oral; conditions: in vivo; outline: as §1
# Mus musculus [12] = assay: Bioavailability in Alderley Park mouse at 2 mg/kg, iv and 5 mg/kg, po; type: ADME, organism-based; conditions: in vivo; outline: as §1
# [13] = Volume of distribution at steady state in Alderley Park rat at 2 mg/kg, iv and 5 mg/kg, po; type: ADME, organism-based; conditions: in vivo, read-out: Vdss; outline: as §1
# [14] = Clearance in Alderley Park rat at 2 mg/kg, iv and 5 mg/kg, po; type: ADME, organism-based; conditions: in vivo; outline: as §1
# [15] = AUC (0 to 24 hrs) in Alderley Park rat at 5 mg/kg, po; type: ADME, organism-based; parameters: time < 24 hr, dose 5 mg/kg, route oral; conditions: plasma; outline: as §1
# [16] = Bioavailability in Alderley Park rat at 2 mg/kg, iv and 5 mg/kg, po; type: ADME, organism-based; conditions: in vivo; outline: as §1
# [17] = Volume of distribution at steady state in Alderley Park Beagle dog at 50 mg/kg, iv and […], po; type: ADME, organism-based, Canis lupus familiaris; conditions: in vivo, read-out: Vdss; outline: as §1
# Canis familiaris [18] = assay: AUC (0 to 24 hrs) in Alderley Park Beagle dog at […], po; type: ADME, organism-based, Canis lupus familiaris, Plasma; parameters: time < 24 hr, route oral; conditions: in vivo; outline: as §1
# Canis familiaris [19] = assay: Bioavailability in Alderley Park Beagle dog at 50 mg/kg, iv and […], po; type: ADME, organism-based, Canis lupus familiaris; conditions: in vivo; outline: as §1
# [20] = Plasma concentration in mouse at 50 mg/kg, po after 2 hrs; type: ADME, organism-based; parameters: dose 50 mg/kg, route oral
# Outline: (§2)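 Female mice were given a single oral dose of 50 mg/kg without ABT. Total plasma concentration was measured at 2, 4, 6, 16 and 24 h, and AUC was derived.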
# [21] = Plasma concentration in mouse at 50 mg/kg, po in presence of 1-aminobenzotriazole after 2 hrs; type: ADME, organism-based; parameters: dose 50 mg/kg, route oral
# [22] = Plasma concentration in mouse at 50 mg/kg, po in presence of 1-aminobenzotriazole after 4 hrs; type: ADME, organism-based; parameters: dose 50 mg/kg, route oral
# [23] = Plasma concentration in mouse at 50 mg/kg, po in presence of 1-aminobenzotriazole after 6 hrs; type: ADME, organism-based; parameters: dose 50 mg/kg, route oral
# [24] = Plasma concentration in mouse at 50 mg/kg, po in presence of 1-aminobenzotriazole after 16 hrs; type: ADME, organism-based; parameters: dose 50 mg/kg, route oral
# [25] = Plasma concentration in mouse at 50 mg/kg, po in presence of 1-aminobenzotriazole after 24 hrs; type: ADME, organism-based; parameters: dose 50 mg/kg, route oral
# Mus musculus [26] = assay: AUC in mouse at 50 mg/kg, po; type: ADME, organism-based, Plasma; parameters: dose 50 mg/kg, route oral; conditions: in vivo; outline: as §2
# [27] = AUC in mouse at 50 mg/kg, po in presence of 1-aminobenzotriazole; type: ADME, organism-based; parameters: dose 50 mg/kg, route oral; conditions: plasma
# Phospholipidosis = assay: In vivo phospholipidosis in rat after 14 days at 600 mg/kg dose q.d.; type: ADME, organism-based; parameters: dose 600 mg/kg; conditions: 336 h
# Outline: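 Rat toxicology study lasting 14 days with once-daily dosing at up to 600 mg/kg, examined for phospholipidosis.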
# BT474C [28] = assay: Antitumor activity against human BT474C cells xenografted mouse at 50 mg/kg, po qd for 21 days; type: functional, organism-based; parameters: dose 50 mg/kg
# BT474C [29] = assay: Antitumor activity against human BT474C cells xenografted mouse at 50 mg/kg, po bid for 21 days; type: functional, organism-based; parameters: dose 50 mg/kg
# Mus musculus [30] = assay: Inhibition of erbB2 phosphorylation in human BT474C cells xenografted mouse at 50 mg/kg, po bid for 21 days; type: functional; conditions: 504 h
# LoVo [31] = assay: Growth inhibition of LoVo cells xenografted in mouse at 50 mg/kg, po bid; type: functional, organism-based; parameters: dose 50 mg/kg; conditions: Homo sapiens
# Outline: (§3)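 LoVo xenografts in mice were dosed orally at 50 mg/kg b.i.d. Tumour growth and tumour phospho-EGFR were assessed.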
# Mus musculus [32] = assay: Inhibition of phospho-EGFR in LoVo cells xenografted mouse at 50 mg/kg, po bid; type: functional, organism-based; parameters: dose 50 mg/kg; outline: as §3
# LoVo [33] = assay: Growth inhibition of LoVo cells xenografted in rat at 300 mg/kg, po qd; conditions: Homo sapiens
# Rattus norvegicus = assay: Inhibition of phospho-EGFR in LoVo cells xenografted rat at 300 mg/kg, po qd
# Mus musculus [34] = assay: Inhibition of erbB2 phosphorylation in human BT474C cells xenografted mouse at 50 mg/kg, po
# T1 sequence (P04626 whole entry): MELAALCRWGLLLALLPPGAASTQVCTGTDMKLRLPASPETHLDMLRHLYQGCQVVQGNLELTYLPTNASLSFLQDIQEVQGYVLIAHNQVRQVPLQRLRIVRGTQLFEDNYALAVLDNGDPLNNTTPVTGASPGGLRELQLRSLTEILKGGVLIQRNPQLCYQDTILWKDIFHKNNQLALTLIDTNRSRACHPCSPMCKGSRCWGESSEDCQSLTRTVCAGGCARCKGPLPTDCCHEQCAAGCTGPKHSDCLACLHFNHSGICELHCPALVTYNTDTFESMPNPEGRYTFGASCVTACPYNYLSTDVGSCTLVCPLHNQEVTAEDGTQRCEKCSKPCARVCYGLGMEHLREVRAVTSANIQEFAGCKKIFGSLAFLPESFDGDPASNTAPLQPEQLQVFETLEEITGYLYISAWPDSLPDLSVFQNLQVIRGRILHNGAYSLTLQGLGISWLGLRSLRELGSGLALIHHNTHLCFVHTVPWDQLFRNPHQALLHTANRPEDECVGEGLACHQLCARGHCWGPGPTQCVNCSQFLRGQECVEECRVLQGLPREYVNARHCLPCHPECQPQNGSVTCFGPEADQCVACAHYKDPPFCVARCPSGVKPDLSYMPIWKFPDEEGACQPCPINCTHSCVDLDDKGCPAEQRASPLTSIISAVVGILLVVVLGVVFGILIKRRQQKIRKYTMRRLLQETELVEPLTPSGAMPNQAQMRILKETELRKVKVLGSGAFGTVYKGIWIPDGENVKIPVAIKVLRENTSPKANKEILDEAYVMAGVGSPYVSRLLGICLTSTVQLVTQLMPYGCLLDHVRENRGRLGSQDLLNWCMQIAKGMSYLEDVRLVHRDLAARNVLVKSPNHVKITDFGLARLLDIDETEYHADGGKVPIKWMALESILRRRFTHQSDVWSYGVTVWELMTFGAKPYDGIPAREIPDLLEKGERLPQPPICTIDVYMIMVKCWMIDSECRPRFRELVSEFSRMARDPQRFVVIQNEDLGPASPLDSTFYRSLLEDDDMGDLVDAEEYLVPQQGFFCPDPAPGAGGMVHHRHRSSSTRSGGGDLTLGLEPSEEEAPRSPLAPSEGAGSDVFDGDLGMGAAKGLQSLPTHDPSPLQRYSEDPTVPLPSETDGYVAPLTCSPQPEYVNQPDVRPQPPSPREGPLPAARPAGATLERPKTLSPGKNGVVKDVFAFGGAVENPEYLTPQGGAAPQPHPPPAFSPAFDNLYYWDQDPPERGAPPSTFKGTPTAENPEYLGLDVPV
compound,measurement,setting,value
O=C(CO)N1CCC[C@H]1COc1cccc2ncnc(Nc3ccc(OCc4ccccn4)c(Cl)c3)c12,IC50,[1],2 nM
same,IC50,[2],259 nM
same,logD,[3],3
same,IC50,[4],327 nM
O=C(CO)N1CCC[C@@H]1COc1cccc2ncnc(Nc3ccc(OCc4ccccn4)c(Cl)c3)c12,IC50,[1],< 2 nM
same,IC50,[2],147 nM
same,logD,[3],3
same,IC50,[4],97 nM
C[C@@H](COc1cccc2ncnc(Nc3ccc(OCc4ccccn4)c(Cl)c3)c12)N(C)C(=O)CO,IC50,[1],19 nM
same,IC50,[2],131 nM
same,logD,[3],3
same,IC50,[4],2580 nM
C[C@H](COc1cccc2ncnc(Nc3ccc(OCc4ccccn4)c(Cl)c3)c12)N(C)C(=O)CO,IC50,[1],< 2 nM
same,IC50,[2],11 nM
same,logD,[3],3
same,IC50,[4],3 nM
C[C@H](CN(C)C(=O)CO)Oc1cccc2ncnc(Nc3ccc(OCc4ccccn4)c(Cl)c3)c12,IC50,[1],< 2 nM
same,IC50,[2],11 nM
same,logD,[3],3
same,IC50,[5],34 nM
same,IC50,KB [6],141 nM
same,IC50,KB [7],6940 nM
same,IC50,[4],2 nM
CN(CCOc1cccc2ncnc(Nc3ccc(OCc4ccccn4)c(Cl)c3)c12)C(=O)CO,IC50,[1],4 nM
same,IC50,[2],43 nM
same,logD,[3],3
same,IC50,[8],> 1000 nM
same,IC50,[9],> 1000 nM
same,IC50,[5],130 nM
same,IC50,KB [6],621 nM
same,IC50,KB [7],8140 nM
same,Vd,[10],0.7 L/kg
same,AUC,Mus musculus [11],0.02 µM·h
same,F,Mus musculus [12],4%
same,Vd,[13],0.9 L/kg
same,clearance,[14],10 mL/min/kg
same,AUC(0-t) at 24 h,[15],5.5 µM·h
same,bioavailability,[16],32%
same,Vd,[17],1 L/kg
same,AUC,Canis familiaris [18],32 µM·h
same,F,Canis familiaris [19],51%
same,concentration at 2 h,[20],0.35 µM
same,concentration at 2 h,[21],16.5 µM
same,concentration at 4 h,[22],13.8 µM
same,concentration at 6 h,[23],6.3 µM
same,concentration at 16 h,[24],0.026 µM
same,concentration at 24 h,[25],0.007 µM
same,AUC,Mus musculus [26],0.89 µM·h
same,AUC,[27],99 µM·h
same,Phospholipidosis,Phospholipidosis,Not Active
same,Activity,BT474C [28],Active
same,Activity,BT474C [29],Active
same,inhibition in vivo at 50 mg/kg,Mus musculus [30],70%
same,Activity,LoVo [31],inactive
same,Activity,Mus musculus [32],inactive
same,IC50,[4],35 nM
same,Activity,LoVo [33],inactive
same,Activity,Rattus norvegicus,inactive
same,inhibition in vivo at 50 mg/kg,Mus musculus [34],70%
C[C@@H](CN(C)C(=O)CO)Oc1cccc2ncnc(Nc3ccc(OCc4ccccn4)c(Cl)c3)c12,IC50,[1],22 nM
same,IC50,[2],291 nM
same,logD,[3],3
same,IC50,[4],191 nM

# Source: ChEMBL document CHEMBL1140495, “Neutral 5-substituted 4-anilinoquinazolines as potent, orally active inhibitors of erbB2 receptor tyrosine kinase” (Bioorg Med Chem Lett, 2007)
